This is a sample that favours compounds with a hit; in the whole collection about 2.5% have one here.
KLK7 zymogen act – activators of human kallikrein-7 zymogen | P49862 | activation, % at 7 µM | AID 652039 | purified proKLK7, EDANS-DABCYL substrate fluorescence; 100% is mature enzyme control, 0% vehicle | actives 0.9% (n = 370,000);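 active = activation above the mean of all tested compounds plus 3 SD, computed per campaign excluding outliers beyond control limits, cut at about 13% in these data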
Target sequence (P49862 whole entry, looked up): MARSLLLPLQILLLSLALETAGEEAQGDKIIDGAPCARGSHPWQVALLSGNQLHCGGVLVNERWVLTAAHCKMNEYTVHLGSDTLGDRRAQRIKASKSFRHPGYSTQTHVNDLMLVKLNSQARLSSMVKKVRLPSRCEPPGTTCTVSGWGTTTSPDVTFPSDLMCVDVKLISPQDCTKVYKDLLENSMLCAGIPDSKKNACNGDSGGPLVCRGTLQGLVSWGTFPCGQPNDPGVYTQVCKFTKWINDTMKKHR
ADAM17 inh – inhibitors of human ADAM17. P78536. recombinant ADAM17, EDANS/DABCYL FRET peptide cleavage. inhibition, % at 6.95 µM. actives 0.83% (n = 370,000). AID 720648;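 active = inhibition above the mean of compounds lying between control limits plus 3 SD, set per campaign, cut at about 8.5% in these data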;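 also: 0% = DMSO-only wells as the low control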
NR2E3 ag-1 – activates human NR2E3 receptor; inhibition of corepressor binding, % at 3.98 µM; actives 0.35% (n = 360,000); AID 602229; Q9Y5X4; CHO-S Gal4-NCOR/VP16-NR2E3 two-hybrid, luciferase;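 active = inhibition above the mean of all tested compounds plus 3 SD, cut at about 70% in these data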;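 also: 0% = DMSO with NR2E3 transfected cells and 100% = cells lacking NR2E3 construct; higher means lower luciferase signal from less NR2E3 corepressor binding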
GASC-1 inh – inhibitors of human GASC-1 (JMJD2C) demethylase | Q9H3R0 | GST-JMJD2C(1-420) H3K9me3 demethylation, DELFIA europium | inhibition, % at 2.35 µM | actives 0.069% (n = 330,000);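 active = more than half of a compound's replicate wells show inhibition beyond 50%, single wells judged on their own value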;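 also: signal counts dimethyl H3K9 product captured on neutravidin plate; 0% = median of DMSO wells and 100% = 0.3 times that DMSO median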
Target sequence (Q9H3R0 1-420 limits assumed): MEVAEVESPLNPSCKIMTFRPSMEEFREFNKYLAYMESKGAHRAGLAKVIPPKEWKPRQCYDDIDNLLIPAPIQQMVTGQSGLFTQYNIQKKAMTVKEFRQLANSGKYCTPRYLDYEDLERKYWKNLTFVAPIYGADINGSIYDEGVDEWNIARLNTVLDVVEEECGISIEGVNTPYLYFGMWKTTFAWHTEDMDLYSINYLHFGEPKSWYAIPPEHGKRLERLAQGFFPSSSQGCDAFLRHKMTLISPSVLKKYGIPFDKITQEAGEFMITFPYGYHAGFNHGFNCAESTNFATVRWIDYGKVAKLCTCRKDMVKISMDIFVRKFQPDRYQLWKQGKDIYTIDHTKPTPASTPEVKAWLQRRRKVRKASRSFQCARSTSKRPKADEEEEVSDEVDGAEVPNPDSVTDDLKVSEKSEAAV
NR2E3 ag-2 – agonists of human nuclear receptor NR2E3; Q9Y5X4; GST-NR2E3/biotin-RetCOR TR-FRET, 1536-well; inhibition of corepressor binding, % at 4.78 µM; actives 0.12% (n = 320,000); AID 2300;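 active = percent inhibition above the cutoff of mean plus 3 SD of all tested compounds, set per screening campaign, cut at about 20% in these data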;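 also: 0% = DMSO wells and 100% = biotin wells as full block of FRET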
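System: GST-tagged NR2E3 plus biotinylated RetCOR corepressor; Buffer or medium: pH 7.5 Tris-based buffer; Probe or stimulus: RetCOR corepressor, biotinylated, 7 nM; Doses: compound at 4.8 µM, single dose; Schedule: 5 h incubation at 4 °C; Technique: time-resolved FRET; Evaluation: percent inhibition of TR-FRET ratio; Replication: one well per compound, singlicate testing.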
ADAM10 inh – inhibits human ADAM10. inhibition, % at 7 µM. recombinant ADAM10, EDANS/DABCYL FRET peptide cleavage, 3 h. O14672. actives 0.62% (n = 370,000);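 active = inhibition above a per-campaign cutoff equal to the mean of compounds falling between control-based bounds plus 3 SD, cut at about 20% in these data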;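 also: 0% = DMSO wells while the 100% control is not disclosed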
ADAM10 confirm – confirmation of inhibitors of human ADAM10; shares compounds with ADAM10 inh; ADAM10 QFRET peptide cleavage, EDANS fluorescence; inhibition, % at 6.95 µM; actives 1% (n = 2,100);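 active = inhibition above about 20% chosen separately for each screening run, limit read from the data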;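 also: 0% = DMSO wells and 100% = marimastat wells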
ADAM17 counter – counter-screen for ADAM10 exosite inhibitors: inhibitors of human ADAM17; shares compounds with ADAM10 inh; ADAM17 QFRET peptide cleavage, EDANS fluorescence; inhibition, % at 6.95 µM; AID 743214; actives 0.5% (n = 2,100);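 active = mean triplicate inhibition above the solvent-only control wells' mean plus 3 SD, cut at about 12% in these data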;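 also: 0% = DMSO wells and 100% = marimastat wells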
ADAM10 ctr – inhibits human ADAM10 in ADAM17 exosite counter-screen. inhibition, % at 6.95 µM. shares compounds with ADAM17 inh. recombinant ADAM10, EDANS/DABCYL FRET peptide cleavage, 3 h. actives 47% (n = 2,900);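 active = mean inhibition over the triplicate runs exceeds the activity threshold set in the earlier primary screen, cut at about 20% in these data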;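 also: 0% = DMSO wells and 100% = marimastat wells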
ADAM17 confirm – confirmation of inhibitors of human ADAM17; recombinant ADAM17, EDANS/DABCYL QFRET peptide cleavage; actives 65% (n = 2,900); inhibition, % at 6.95 µM; AID 743257; shares compounds with ADAM17 inh;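 active = mean inhibition across replicates above the hit cutoff set in the primary screen, cut at about 8.5% in these data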;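 also: 0% = DMSO wells and 100% = marimastat wells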
The depositor's hits bear a star.

For O=C(CN1CCN(c2ccccc2O)CC1)Nc1cc(S(=O)(=O)N2CCCC2)ccc1Cl the results were KLK7 zymogen act 1, ADAM17 inh 8.9*, NR2E3 ag-1 6, GASC-1 inh 0, NR2E3 ag-2 -1, ADAM10 inh 29*, ADAM10 confirm 7, ADAM17 counter 3, ADAM10 ctr 13 and ADAM17 confirm 11*.
C=CCN1CCN(C(=O)c2ccc3c(c2)OCO3)CC1 was read as KLK7 zymogen act 0, ADAM17 inh 1, NR2E3 ag-1 -14, GASC-1 inh 7, NR2E3 ag-2 -1 and ADAM10 inh -11.
For O=C1C(=O)N(Cc2cccnc2)C(c2cccc([N+](=O)[O-])c2)/C1=C(/O)c1ccc2c(c1)OCO2 (stereo not drawn) the results were KLK7 zymogen act 0, ADAM17 inh -5, NR2E3 ag-1 10, GASC-1 inh -1, NR2E3 ag-2 11 and ADAM10 inh -8.
Screening Cc1cccc(Nc2nc(N)c([N+](=O)[O-])c(NCc3ccco3)n2)c1 returned KLK7 zymogen act -1, ADAM17 inh 16*, NR2E3 ag-1 3, GASC-1 inh -3, NR2E3 ag-2 0, ADAM10 inh 31*, ADAM10 confirm 2, ADAM17 counter 1, ADAM10 ctr 20* and ADAM17 confirm 10*.
Screening CC1c2ccccc2N(S(=O)(=O)c2ccccc2)C1C (stereo not drawn) returned KLK7 zymogen act 0, ADAM17 inh 1, NR2E3 ag-1 19 and ADAM10 inh 3.
`CCc1ccc(-c2cc(C(=O)NCCCn3ccnc3)c3ccccc3n2)s1` gave GASC-1 inh -24 and NR2E3 ag-2 1.
O=C(CSc1nnc(-c2ccc(Cl)cc2)n1-c1ccccc1)Nc1ccc(Oc2ccccc2)cc1 was read as KLK7 zymogen act 0, ADAM17 inh -3 and ADAM10 inh -2.
CCc1ccc(-c2cn(C3CCCCC3)c(=S)[nH]2)cc1 was read as KLK7 zymogen act 0, ADAM17 inh 9.6*, NR2E3 ag-1 -71, GASC-1 inh 3, NR2E3 ag-2 -1, ADAM10 inh 29*, ADAM10 confirm 17, ADAM17 counter 6, ADAM10 ctr 0 and ADAM17 confirm 5.
`CCn1cc([N+](=O)[O-])c(C(=O)N2N=C(c3ccc4ccccc4c3)CC2c2ccccc2O)n1` (stereo not drawn) gave KLK7 zymogen act -1, ADAM17 inh 9.1*, NR2E3 ag-1 -30, GASC-1 inh 3, NR2E3 ag-2 2, ADAM10 inh 24*, ADAM10 confirm 8, ADAM17 counter 2, ADAM10 ctr 33* and ADAM17 confirm 18*.
For OCc1nc2ccccc2n1CCOc1ccccc1 the results were KLK7 zymogen act 0, ADAM17 inh -2, NR2E3 ag-1 20, GASC-1 inh -5, NR2E3 ag-2 0 and ADAM10 inh -10.
For COc1ccc(-n2c(SCC(=O)Nc3cc(C)c(NC(=O)c4ccccc4)cc3OC)nnc2-c2ccco2)cc1 the results were KLK7 zymogen act 0, ADAM17 inh 12*, ADAM10 inh 24*, ADAM10 confirm 5, ADAM17 counter 5, ADAM10 ctr 19 and ADAM17 confirm 8.7*.
For CC(O)(c1ccc(F)c(F)c1)c1nc(-c2ccccc2)cs1 (stereo not drawn) the results were KLK7 zymogen act -1, ADAM17 inh 6, NR2E3 ag-1 -7 and ADAM10 inh 18.
`CCOC(=O)[C@]12CCCC=C1N(Cc1ccccc1)C(=O)[C@H](CC(=O)N1CCC(c3ccccc3)CC1)C2` gave KLK7 zymogen act 0, ADAM17 inh -1 and ADAM10 inh -5.
Screening O=C(Nc1cccc2ccccc12)c1ccc(OC(=S)N2CCOCC2)cc1 returned KLK7 zymogen act 0, ADAM17 inh 9.7*, NR2E3 ag-1 -117, GASC-1 inh 2, NR2E3 ag-2 1, ADAM10 inh 21*, ADAM10 confirm 5, ADAM17 counter 3, ADAM10 ctr 16 and ADAM17 confirm 11*.
`COc1ccc(C)cc1NC(=O)CCS(=O)(=O)c1ccc2c(c1)oc(=O)n2C` gave KLK7 zymogen act 0, ADAM17 inh -4, NR2E3 ag-1 -45, GASC-1 inh -1, NR2E3 ag-2 -1 and ADAM10 inh 5.
`COC(=O)C1=CC[C@@H](NC(=O)OC(C)(C)C)[C@H](O)[C@H]1O[Si](C)(C)C(C)(C)C` gave ADAM17 inh 9.9*, ADAM10 inh 22*, ADAM10 confirm 1, ADAM17 counter 0, ADAM10 ctr 5 and ADAM17 confirm 4.
Screening O=C(Nc1ccc(C(O)(C(F)(F)F)C(F)(F)F)cc1)c1ccc(Cl)c([N+](=O)[O-])c1 returned KLK7 zymogen act 0, ADAM17 inh 16*, NR2E3 ag-1 -6, GASC-1 inh -4, NR2E3 ag-2 -2, ADAM10 inh 34*, ADAM10 confirm 4, ADAM17 counter 2, ADAM10 ctr 49* and ADAM17 confirm 22*.
Screening CCc1ccc(N(CC(=O)NCCc2ccccc2)C(=O)CCC(=O)Nc2ccccn2)cc1 returned KLK7 zymogen act 0, ADAM17 inh -3, NR2E3 ag-1 -6, GASC-1 inh -7, NR2E3 ag-2 -1 and ADAM10 inh -6.

Assay outcomes deposited in PubChem BioAssay by several laboratories.
